# Measurements from different studies.
# Each line is one published result; the experiments were not run side by side.
# Target: Calcium/calmodulin-dependent protein kinase type II subunit alpha (CAMK2A, Homo sapiens, UniProt Q9UQM7)
SMILES,assay,setting,measurement,value
O=C1Nc2ccc(Cl)cc2C1=Cc1cc(Cl)c(O)c(Cl)c1,cell-free assay,0.5 µM,remaining signal,92.9%
CC/C(=N\NC(=O)NCc1cccc(O)c1)c1ccc(O)c(C)c1O,"enzyme activity, inhibitor",0.1 µM,inhibition,-1.9%
Nc1ncnc2occ(-c3ccc(NC(=O)Nc4cc(C(F)(F)F)ccc4F)cc3)c12,"enzyme activity, inhibitor",20 µM,remaining activity,61%
O=C1CCc2cc(Nc3cc(OC4CCOCC4)c([N+](=O)[O-])cc3Cl)ccc2N1,"cell-free assay, competition with immobilised ligand",1 µM,remaining binding,85%
O=C(Nc1cnn(-c2csc(C(=O)NC3COC3)c2)c1)Nc1ccccc1Cl,"enzyme activity, inhibitor",5 µM,remaining activity,100%
Cn1c2c(c3ccc(Cl)c(Cl)c31)C(C#N)C1(CCNCC1)NC2=O (racemic),"thermal stability, DSF",10 µM,ΔTm,1.2 °C
Cc1cc(-n2nc(Cc3cc(F)cc(C(F)(F)F)c3)nc2C)ccc1C(N)=O,"cell-free assay, competition with immobilised ligand",1 µM,remaining binding,99%
CC(C)(C)c1nc(-c2cccc(NS(=O)(=O)c3c(F)cccc3F)c2F)c(-c2ccnc(N)n2)s1,"enzyme activity, inhibitor, radiometric",1 µM,remaining activity,81%
COc1cc2ncnc(Nc3ccc(Oc4ccccc4)cc3C)c2cc1OC,"enzyme activity, inhibitor",1 µM,inhibition,-1%
Cc1cc(NC(=O)c2cccc3cc(-c4cccc5[nH]nc(N)c45)ccc23)ccc1F,"enzyme activity, inhibitor",0.1 µM,activity vs control,123%
Nc1cnc(N2CCc3cc(S(=O)(=O)Nc4c(F)cc(Cl)cc4F)cc(N4CCCC4=O)c32)nc1,"cell-free assay, competition with immobilised ligand",1 µM,remaining binding,92%
Cn1c2c(Cl)c(Cl)ccc2c2cc[nH]c(=O)c21,"thermal stability, DSF",10 µM,ΔTm,0.4 °C
CCCS(=O)(=O)Nc1ccc(F)c(C(=O)c2c[nH]c3ncc(-c4ccc(Cl)cc4)cc23)c1F,"enzyme activity, inhibitor",1 µM,inhibition,< 20%
CC1(C)NC(=O)c2[nH]c3c(Cl)c(Cl)ccc3c2C1C#N (stereo not shown),"thermal stability, DSF",10 µM,ΔTm,1 °C
CN1CC(Oc2cnc(C#N)cc2-c2ccn3nc(NC(=O)C4CC4)cc3c2)C1,"enzyme activity, inhibitor",1 µM,inhibition,6%
CN(C)C(=O)Cn1cc(-c2nc(C3(c4ccc(-c5cnc(N)nc5)cc4)CC3)no2)cn1,"cell-free assay, competition with immobilised ligand",1 µM,remaining binding,100%
C[S+]([O-])c1ccc(-c2nc(-c3ccncc3)c(-c3ccc(F)cc3)[nH]2)cc1 (stereo not shown),cell-free assay,0.5 µM,remaining signal,101%
CN1CCN(c2cnc3c(C4CCN(C(=O)c5ccc(OC(F)(F)F)cc5N)CC4)ncnc3c2)CC1,"cell-free assay, competition with immobilised ligand",1 µM,remaining binding,69%
C[C@@H]1CCN(C(=O)CC#N)C[C@@H]1N(C)c1ncnc2[nH]ccc12,"cell-free assay, inhibitor",0.5 µM,remaining signal,99.6%
O=C(Nc1ccc(Oc2ccc(F)cc2)cc1)N1CCc2ncccc2[C@H]1c1ccc(F)cc1,"cell-free assay, competition with immobilised ligand",1 µM,remaining binding,88%
Cc1ccc(NC(=O)c2ccc(CN3CCN(C)CC3)cc2)cc1Nc1nccc(-c2cccnc2)n1,"enzyme activity, inhibitor",0.5 µM,activity vs control,100%
CNC(=O)c1ccc(Nc2ncc(C(F)(F)F)c(NCc3nccnc3N(C)S(C)(=O)=O)n2)cc1,"cell-free assay, competition with immobilised ligand",0.1 µM,remaining binding,83%
Cn1c2c(Cl)c(Cl)ccc2c2cc(N)[nH]c(=O)c21,"thermal stability, DSF",10 µM,ΔTm,0.9 °C
Cc1c(NC(=O)c2cc(C(N)=O)nc3cc(F)ccc23)c(C(F)(F)F)nn1Cc1ccc(C(C)(C)C)cc1,"cell-free assay, competition with immobilised ligand",1 µM,remaining binding,89%
CCC1(CC)NC(=O)c2c(c3ccc(Cl)c(Cl)c3n2C)C1C#N (stereo not shown),"thermal stability, DSF",10 µM,ΔTm,0.7 °C
